Measurements pooled from the literature.

With `COc1cc2ccccc2cc1C(=O)NC(=S)Nc1ccc(-c2nc3ccccc3[nH]2)cc1` the bioavailability was less than 1% (mouse, plasma; oral, 5 mg/kg).
For `OC[C@H]1O[C@@H](c2ccc(Cl)c(Cc3ccc(O[C@H]4CCOC4)cc3)c2)[C@H](O)[C@@H](O)[C@@H]1O`, the bioavailability was 25.6% (CD-1 mouse, plasma; oral, 10 mg/kg).
`N[C@@H](CSSC[C@H](N)C(=O)O)C(=O)O` gave a bioavailability of 15.1% (Kunming mouse, plasma; oral, 50 mg/kg).
With `COc1cc(N2CCN(C)CC2)ccc1Nc1ncc2c(n1)N(C)c1ccccc1C(=O)N2CC(F)(F)F` the bioavailability was 81% (male Swiss mouse, plasma; oral, 10 mg/kg).
`O=C(CC1Cc2ccccc2C1)N[C@H](CN1CCCC1)[C@H](O)c1ccc(OC(F)(F)F)cc1` has a bioavailability of 34% (CD-1 mouse, plasma; oral, 10 mg/kg).
`CCN1CCN(Cc2cc(NC(=O)c3ccc(C)c(-c4ccc5nc(NC(=O)C6CC6)cn5n4)c3)cc(C(F)(F)F)c2)CC1` gave a bioavailability of 4% (Swiss mouse, plasma; oral, 10 mg/kg).
For `c1ccc2[nH]c(CNc3nc(N4CCOCC4)nc4c3ncn4-c3ccsc3)nc2c1`, the bioavailability was 0% (mouse, plasma; intravenous, 1 mg/kg).
`CCc1ccc(Cc2cc([C@@H]3O[C@H](CO)[C@@H](O)[C@H](O)[C@H]3O)cc3c2CCC3)cc1` gave a bioavailability of greater than 100% (male C57BL/6 mouse, plasma; oral, 0.3 mg/kg).
With `O=C(NCCN1CCCC1)c1cc(-c2ccc(CN3CCOCC3)cc2)nc2ccc(F)cc12` the bioavailability was 74% (female NMRI mouse, blood; oral, 3 mg/kg).
`Cc1ccc2cncc(N3CCc4c(cc(Cn5ccnc5)cc4-c4cn(C)nc4C(F)(F)F)C3=O)c2c1` has a bioavailability of 35% (male CD-1 mouse, plasma; oral, 10 mg/kg).
`Oc1ccc(C(c2ccc(O)cc2)(C(F)(F)F)C(F)(F)F)cc1` gave a bioavailability of 3 to 6% (mouse, plasma; oral, 34 mg/kg, single dose).
`COc1ccc2nccc(N3CCc4c(cc(Cn5ccnc5)cc4-c4cn(C)nc4C(F)(F)F)C3=O)c2c1` has a bioavailability of 110% (male CD-1 mouse, plasma; oral, 50 mg/kg).
The bioavailability of `CC[C@H](C)[C@@H]1NC(=O)[C@@](C)(NC(=O)[C@H](CCCNC(=N)N)NC(=O)[C@H](CC(C)C)NC(=O)[C@@H](NC(=O)[C@H](CCC(N)=O)NC(=O)[C@H](CC(C)C)NC(C)=O)[C@@H](C)O)CCCC=CCCC[C@@](C)(C(=O)N[C@@H](CC(C)C)C(=O)N[C@@H](Cc2ccc3ccccc3c2)C(N)=O)NC(=O)[C@H](CCCNC(=N)N)NC(=O)[C@H](CCC(N)=O)NC1=O` is reported as 81.1% (male BALB/c mouse, plasma; intraperitoneal, 5 mg/kg).
For `CCc1cc(OC)c2nccc(N3CCc4c(cc(Cn5ccnc5)cc4-c4cn(C)nc4C(F)(F)F)C3=O)c2c1`, the bioavailability was 135% (male CD-1 mouse, plasma; oral, 150 mg/kg).
For `CC(C)(NC(=O)O[C@@H]1CN2CCC1CC2)c1csc(-c2ccc(F)cc2)n1`, the bioavailability was 74% (CD-1 mouse, plasma; oral, 10 mg/kg).
For `CSc1cc(Oc2ccnc3[nH]c(=O)cnc23)ccc1NC(=O)Nc1cc(C(C)(C)C)nn1-c1ccccc1`, the bioavailability was 58% (BALB/c mouse, plasma; oral, 10 mg/kg).
The bioavailability of `CCc1cc(C(=O)NC)c2nccc(N3CCc4c(cc(Cn5ccnc5)cc4-c4cn(C)nc4C(F)(F)F)C3=O)c2c1` is reported as 252% (male CD-1 mouse, plasma; oral, 150 mg/kg).
`Nc1ncc(-c2ccncc2)nc1Nc1ccc2[nH]ccc2c1` has a bioavailability of 89% (male C57BL/6 mouse, plasma; oral, 30 mg/kg).
With `Cc1c(C(=O)Nc2ccc(F)c(Cl)c2)sc(N)c1C(N)=O` the bioavailability was 46% (male CD-1 mouse, plasma; oral, 10 mg/kg).
With `COc1nc(-c2cc(C)c(N[C@@H](C)c3ccc(F)cc3)nn2)ccc1-n1cnc(C)c1` the bioavailability was 63.1% (male CD-1 mouse, plasma; oral, 5 mg/kg, single dose).
For `CNC(=O)c1cc(OC)cc2c(N3CCc4c(cc(Cn5ccnc5)cc4-c4cn(C)nc4C(F)(F)F)C3=O)ccnc12`, the bioavailability was 263% (male CD-1 mouse, plasma; oral, 50 mg/kg).
With `Oc1ccc(-c2nc(-c3ccc(Oc4ccc(C(F)(F)F)cc4)cc3)no2)cc1` the bioavailability was 100% (female CD-1 mouse, plasma; oral, 50 mg/kg).
The bioavailability of `N#C[C@@]1(c2ccc3c(N)ncnn23)O[C@H](CO)[C@@H](O)[C@H]1O` is reported as 57% (male CD-1 mouse, plasma; oral, 10 mg/kg).
The bioavailability of `Cc1nc2ccccc2n1Cc1ccc(C(=O)NO)cc1F` is reported as roughly 21% (male CD-1 mouse, plasma; oral, 30 mg/kg).
The bioavailability of `O=C(NCC1CC1)c1cc(N2CC[C@H](O)C2)nc(N2CCC[C@@H](c3ccccc3)C2)n1` is reported as 25% (mouse, plasma; oral, 10 mg/kg).
